# Active and inactive are the calls of the source. The calls are words filed in the database; no cut-off is given here.
# How the values were obtained:
# CCRF-CEM [1] = test: Cytotoxicity against drug-sensitive CCRF-CEM cells after 72 hrs; assay type: cell-based; details: Homo sapiens
# How it was run: (§1)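 Leukemic lymphoblasts (parent CCRF-CEM, Pgp-overexpressing CEM/VLB100, topo II-altered CEM/VM-1) grown in RPMI 1640 with 10% FCS and antibiotics, 37 °C, 5% CO2. Serial dilutions in medium added to 2 × 10⁵ cells/mL for 3 days, medium not renewed. Survivors counted on a Coulter counter. Triplicate, averaged.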
# [2] = Cytotoxicity against vinblastine-resistant CEM/VLB100 cells after 72 hrs; assay type: cell-based; details: Homo sapiens, CEM/VLB100, 72 h; how it was run: as §1
# [3] = Cytotoxicity against teniposide-resistant CEM/VM1 cells after 72 hrs; assay type: cell-based; details: Homo sapiens, CEM-VM1, 72 h; how it was run: as §1
# CCRF-CEM [4] = test: Ratio of IC50 for vinblastine-resistant CEM/VLB100 cells over IC50 for drug-sensitive CCRF-CEM cells; assay type: functional, Homo sapiens
# CCRF-CEM [5] = test: Ratio of IC50 for teniposide-resistant CEM/VM1 cells over IC50 for drug-sensitive CCRF-CEM cells; assay type: functional, Homo sapiens
# CCRF-CEM [6] = test: Antiproliferative activity against CCRF-CEM cells at 20 uM after 72 hrs; assay type: functional, cell-based; details: Homo sapiens; how it was run: as §1
# DLD-1 = test: Antiproliferative activity against human DLD1 cells at 5 uM after 48 hrs by RRT assay; assay type: functional, cell-based
# How it was run: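 Adherent lines in supplemented Glutamax MEM, 37 °C, 5% CO2. Seeded 5 × 10³ cells/well, adhered 16 h, then treated 48 h continuously, alone or in combination, in 0.5% DMSO (solvent control). Resazurin 25 µg/mL in MEM added, 1 h at 37 °C, fluorescence 530/590 nm. Survival = % of control after blank subtraction; IC50 from concentration–survival curve. Two independent assays in triplicate.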
Compound,IC50 (CCRF-CEM [1]),IC50 [2],IC50 [3],Ratio IC50 (CCRF-CEM [4]),Ratio IC50 (CCRF-CEM [5]),Activity (CCRF-CEM [6]),Activity (DLD-1)
COc1cccc2c1C(=O)c1c(O)c3c(c(O)c1C2=O)C[C@@](O)(C(=O)CO)C[C@@H]3O[C@H]1C[C@H](N)[C@H](O)[C@H](C)O1 [DOXORUBICIN],0.06 µM,3.71 µM,0.55 µM,62,9,,
C/C=C1/NC(=O)[C@H](CCO)NC(=O)C[C@@H](CCCCC)NC(=O)CNC(=O)[C@H](CC(C)C)NC(=O)[C@@H]([C@@H](C)CC)NC(=O)[C@H]([C@@H](C)CC)NC(=O)[C@@H](CC(C)C)NC(=O)[C@@H](Cc2ccccc2)NC(=O)[C@H](CCO)NC(=O)[C@@H]2C[C@@H](O)CN2C1=O [LAXAPHYCIN A],> 20 µM,> 20 µM,> 20 µM,,,inactive,inactive
CCCCCCC[C@@H]1CC(=O)N[C@@H](C(C)C)C(=O)N[C@H]([C@@H](O)C(C)C)C(=O)N[C@@H](C)C(=O)N[C@H](CC(C)C)C(=O)N[C@@H](CCC(N)=O)C(=O)N(C)[C@@H]([C@@H](C)CC)C(=O)N[C@H]([C@@H](O)C(N)=O)C(=O)N[C@@H]([C@@H](C)O)C(=O)N2CCC[C@H]2C(=O)N[C@H](CC(C)C)C(=O)N[C@@H]([C@@H](C)O)C(=O)N1 [LAXAPHYCIN B2],4.15 µM,3.33 µM,4.14 µM,0.8,1,,

# From ChEMBL document CHEMBL1142957, “Total structure and inhibition of tumor cell proliferation of laxaphycins” (J Med Chem, 2007)
